Compound activity deposited in PubChem by Broad Institute.
Ecoli rRNA inh – reduced GFP signal of wild-type E. coli, primary screen, bacterial rRNA inhibitor project, GFP/RFP fluorescence, OD600, single point; E. coli WT GFP vs humanized-ribosome RFP mutants, 24 h; hits give low values; DMSO median 0, no signal -100; GFP signal change (wild-type ribosome), % (concentration not given with the values); hit rate 1.6% among 350,000;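 active means significant combined selectivity score with lowered wild-type GFP, culture density cut under 30%, mutant RFP and density less affected; inactive means any of these conditions unmet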
FGF22 binding-1 – binders of human FGF22 protein, primary screen, FGF22 synaptogenesis inhibitor project, biophysical, thermal shift, single point. Fibroblast growth factor 22 (Homo sapiens), Q9HCT0. recombinant FGF22 thermal shift, SYPRO orange fluorescence; percent of sucrose octasulfate shift, DMSO zero. activity (Tm shift, normalised), % at 9.99 µM. hit rate 1.5% among 340,000;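 active means mean Tm shift, scaled 0 neutral to 100 positive control, at about 1.3% or above, every replicate too, limit read from the data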
Target sequence (Q9HCT0 whole entry, looked up): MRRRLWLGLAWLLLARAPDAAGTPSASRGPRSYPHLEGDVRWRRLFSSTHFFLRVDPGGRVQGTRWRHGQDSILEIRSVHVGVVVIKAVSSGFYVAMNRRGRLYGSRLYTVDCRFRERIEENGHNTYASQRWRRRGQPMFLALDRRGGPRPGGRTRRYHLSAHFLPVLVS
ERAP1 HTS inh – human ERAP1 aminopeptidase inhibitors, primary screen, biochemical, single point, plate reader; Endoplasmic reticulum aminopeptidase 1 (Homo sapiens), Q9NZ08; recombinant ERAP1, Leu-AMC fluorescence, 60 min; inhibition, % at 10.7 µM; hit rate 0.15% among 340,000; AID 652197, 2013;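 active means mean replicate inhibition of at least 30%, or all replicates individually reaching that 30% level; inactive means mean below 30% and not every replicate reaching it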;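 further: 0% = neutral control wells and 100% = L-leucinethiol positive control wells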
PGC1a acetyl inh – inhibitors of PGC1a acetylation signal, primary screen, cell-based, U2OS, AlphaScreen, inhibitor mode. AlphaScreen anti-acetyl-lysine; with virally co-expressed GCN5 acetyltransferase. inhibition, % at 15.6 µM. hit rate 0.17% among 350,000;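 active means every replicate shows inhibition of at least 40%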;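 further: 0% = neutral control wells and 100% = positive control wells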
HIV Env fusion – inhibitors of HIV-1 Env-driven cell-cell fusion, primary screen, HeLa-JRFL effector, CEM21 target cells, luciferase; inhibition, % at 12.3 µM; hit rate 1.1% among 360,000; AID 651610, 2012;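 active means mean replicate inhibition score of at least 50 and every replicate individually at or above 50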;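 further: 0% = plate neutral controls and 100% = maraviroc near 300 nM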
Cneo AK release – Cryptococcus neoformans cell lysis inducers, primary screen, AK release luminescence, single concentration. C. neoformans lysis, adenylate kinase release luminescence, 4 h; normalised: neutral wells 0, clomiphene wells 100. lysis activity, % at 15 µM. hit rate 0.2% among 360,000. AID 651654, 2012;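 active means mean lysis activity across replicates of at least 80%, whatever share of replicates individually reach that level; inactive means mean lysis activity below 80%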
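Assay system: log-phase C. neoformans yeast / Quantity: yeast cell density of 5 × 10^6 cells/mL / Medium: fresh YPD growth medium / Compound: single dose / Timing: static 4 h at 37 °C with compound, 1 h detection / Measured by: adenylate kinase release luminescence / Read-out: lysis from increased AK signal / Benchmarks: Clomiphene as positive lysis control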
FGF22 binding-2 – binders of human FGF22 protein, dose response, FGF22 synaptogenesis inhibitor project, biophysical, thermal shift, cherry-pick retest. shares compounds with FGF22 binding-1. recombinant FGF22 thermal shift, SYPRO orange fluorescence. thermal shift activity, °C (ΔTm) at 38 µM. hit rate 2% among 1,000. AID 720646, 2013;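 active means fitted rise in melting shift crosses a set limit at or below the top valid dose tested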
TSA no protein – compound-only thermal shift signal without protein, dose response, artefact control for FGF22 binder project, biochemical, cherry-picked samples, RT-PCR instrument; AID 743019, 2013; shares compounds with FGF22 binding-1; AC50, µM (titrated, usually from 38 µM); hit rate 2% among 1,000; compound-only SYPRO orange thermal shift counter-screen, no protein;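 active means rising signal whose fitted curve reaches the 0.54 level within the top valid dose, showing a melting point, actives reach about 13 µM in these data; inactive means the rest, including activity in the opposite direction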; further: value is where the raw curve crosses a fixed level and not half-maximal
* marks the source's active call; other numbers are inactive results; [ ] = dose if it differs, or a comment. In the library only some 3.5% were active in any assay of this set; here they are far more common.

How did O=C(O)C1CCN(S(=O)(=O)Cc2ccccc2)CC1 do in these assays?
Ecoli rRNA inh: 12; FGF22 binding-1: 12*; ERAP1 HTS inh: -4; PGC1a acetyl inh: 2; HIV Env fusion: 3; Cneo AK release: 2; FGF22 binding-2: 0.18; TSA no protein: inactive

How did Cc1ccc(S(=O)(=O)N2CCCCC2)cc1C(=O)Nc1ccc(S(=O)(=O)Nc2ncccn2)cc1 do in these assays?
Ecoli rRNA inh: 5; FGF22 binding-1: 0; PGC1a acetyl inh: 1; HIV Env fusion: -2; Cneo AK release: -5

How did COc1cc(NC(=O)C2CCC(CNS(=O)(=O)c3csc(C(N)=O)c3)CC2)cc(OC)c1 (stereo unspecified) do in these assays?
Ecoli rRNA inh: -11; FGF22 binding-1: 1.8*; ERAP1 HTS inh: -3; HIV Env fusion: -1; Cneo AK release: -1; FGF22 binding-2: -0.31; TSA no protein: inactive

What do the screens show for `C[C@H]1CN([C@@H](C)CO)C(=O)c2cc(NC(=O)c3ccncc3)ccc2O[C@@H]1CN(C)S(=O)(=O)c1cn(C)cn1`?
Ecoli rRNA inh: 5; FGF22 binding-1: 1.4*; ERAP1 HTS inh: 9; PGC1a acetyl inh: 3; Cneo AK release: -1; FGF22 binding-2: 0.058; TSA no protein: inactive

How did O=C(NNC(=O)c1ccccc1O)c1ccc(NS(=O)(=O)c2ccc(F)c(F)c2)cc1 do in these assays?
Ecoli rRNA inh: -14; FGF22 binding-1: 1.8*; ERAP1 HTS inh: -3; HIV Env fusion: 2; FGF22 binding-2: -0.036; TSA no protein: inactive

What do the screens show for `O=C(COC(=O)c1ccc2[nH]c3c(c2c1)CCCC3)NC1CCS(=O)(=O)C1` (stereo unspecified)?
Ecoli rRNA inh: -13; FGF22 binding-1: 0; ERAP1 HTS inh: -2; HIV Env fusion: 24

What do the screens show for `CCn1c(C)c(C2=CCN(S(=O)(=O)c3ccc(C)cc3)CC2)c2ccccc21`?
PGC1a acetyl inh: -1; HIV Env fusion: -8; Cneo AK release: 2

What do the screens show for `CN(C)S(=O)(=O)c1cccc(COC(=O)c2ccc(Cl)cc2O)c1`?
Ecoli rRNA inh: -17; FGF22 binding-1: 0; HIV Env fusion: 8

What do the screens show for `CC(C)Cc1nnc(NC(=O)c2cc(-c3ccccc3)nc3ccccc23)s1`?
HIV Env fusion: -44; Cneo AK release: -1

What do the screens show for `CC(C)(CNCc1ccccc1)NS(=O)(=O)c1ccc(Cl)cc1`?
Ecoli rRNA inh: 8; FGF22 binding-1: 2.1*; ERAP1 HTS inh: -1; PGC1a acetyl inh: -1; HIV Env fusion: 4; Cneo AK release: 0; FGF22 binding-2: 0.057; TSA no protein: inactive

Results for Cc1ccc(S(=O)(=O)c2nnn(-c3cccc(F)c3)c2N)cc1 ?
Ecoli rRNA inh: 2; FGF22 binding-1: 1.5*; ERAP1 HTS inh: -6; PGC1a acetyl inh: 9; HIV Env fusion: 11; Cneo AK release: 3; FGF22 binding-2: -0.014; TSA no protein: inactive
